In ChEMBL document CHEMBL1140159, “Gedunin, a novel hsp90 inhibitor: semisynthesis of derivatives and preliminary structure-activity relationships” (J Med Chem, 2008) one finds IC50 data, which are given here for 21 compounds.

One experiment deals with MCF7. In words: Antiproliferative activity against human MCF7 cells after 72 hrs. The format is functional, cell-based. As to conditions: MCF7, 72 h. The essentials:
(§1)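 Cells were grown in a 1:1 Advanced DMEM/F12 mix with nonessential amino acids, 2 mM L-glutamine, penicillin/streptomycin and 10% FBS at 37 °C and 5% CO₂. They were seeded at 2000/well and left to attach overnight, then dosed over a concentration range (1% DMSO final) for 72 h. Viable cells were read by MTS/PMS, normalised to 1% DMSO controls (100%), and IC50 was taken from a nonlinear dose–response fit; three experiments, each in triplicate.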

The next experiment concerns SK-BR-3. In words: Antiproliferative activity against human SKBr3 cells after 72 hrs. The format is functional, cell-based. The note with it: SK-BR-3, 72 h. In short, it runs like this: as §1

As usually defined, the IC50 is the point on the concentration scale where inhibition reaches its midpoint. Low values mean greater potency, high ones weaker potency.

SMILES strings stand for the structures.

On to `CC1(C)C(=O)C=C[C@]2(C)[C@H]3CC[C@@]4(C)[C@@H](c5ccoc5)OC(=O)[C@H]5O[C@]54[C@]3(C)C(=O)C[C@@H]12`, for which the IC50 is 10.9 µM in the experiment on MCF7 and 4.49 µM in the experiment on SK-BR-3.
As to `CC(=O)O[C@@H]1C[C@H]2C(C)(C)/C(=N/OCc3ccccc3)C=C[C@]2(C)[C@H]2CC[C@@]3(C)[C@@H](c4ccoc4)OC(=O)[C@H]4O[C@]43[C@@]21C`, the IC50 with MCF7 and in the experiment with SK-BR-3 was over 100 µM each time.
For the compound `CCO/N=C1\C=C[C@]2(C)[C@H]3CC[C@@]4(C)[C@@H](c5ccoc5)OC(=O)[C@H]5O[C@]54[C@]3(C)[C@H](OC(C)=O)C[C@H]2C1(C)C`, the IC50 in the experiment with MCF7 and in the experiment with SK-BR-3 was over 100 µM throughout.
For `CC1(C)C(=O)C=C[C@]2(C)[C@H]3CC[C@@]4(C)[C@@H](c5ccoc5)OC(=O)[C@H]5O[C@]54[C@]3(C)[C@H](OCc3ccccc3)C[C@@H]12`, the IC50 in the experiment on MCF7 and in the experiment with SK-BR-3 was over 100 µM each time.
`CC1(C)C(=O)C=C[C@]2(C)[C@H]3CC[C@@]4(C)[C@@H](c5ccoc5)OC(=O)[C@H]5O[C@]54[C@]3(C)[C@H](OC(N)=O)C[C@@H]12`: the IC50 in the experiment with MCF7 was 9.79 µM; in the experiment on SK-BR-3, 7.05 µM.
For `CCCO[C@@H]1C[C@H]2C(C)(C)C(=O)C=C[C@]2(C)[C@H]2CC[C@@]3(C)[C@@H](c4ccoc4)OC(=O)[C@H]4O[C@]43[C@@]21C`, in that order: 37.3 µM and 18.1 µM.
On the same counts, the results for `CC(=O)O[C@@H]1C[C@H]2C(C)(C)C(=O)CC[C@]2(C)[C@H]2CC[C@@]3(C)[C@@H](c4ccoc4)OC(=O)[C@H]4O[C@]43[C@@]21C` are over 100 µM and over 100 µM.
On the same counts, the results for `CC(=O)O[C@@H]1C[C@H]2C(C)(C)C(O)CC[C@]2(C)[C@H]2CC[C@@]3(C)[C@@H](c4ccoc4)OC(O)[C@H]4O[C@]43[C@@]21C` (some centres not stated) are over 100 µM and over 100 µM.
As to `CCO[C@@H]1C[C@H]2C(C)(C)C(=O)C=C[C@]2(C)[C@H]2CC[C@@]3(C)[C@@H](c4ccoc4)OC(=O)[C@H]4O[C@]43[C@@]21C`, the values for the 50% inhibitory concentration (IC50) with MCF7 and with SK-BR-3 were 14.8 µM and 12.1 µM, respectively.
On the same counts, the results for `CC(=O)O[C@@H]1C[C@H]2C(C)(C)/C(=N/O)C=C[C@]2(C)[C@H]2CC[C@@]3(C)[C@@H](c4ccoc4)O/C(=N\O)[C@H]4O[C@]43[C@@]21C` are 33.2 µM and 26.5 µM.
For `CO/N=C1\C=C[C@]2(C)[C@H]3CC[C@@]4(C)[C@@H](c5ccoc5)OC(=O)[C@H]5O[C@]54[C@]3(C)[C@H](OC(C)=O)C[C@H]2C1(C)C`, in that order: over 100 µM and over 100 µM.
As for `CC(=O)O[C@@H]1C[C@H]2C(C)(C)C(=O)C(O)C(O)[C@]2(C)[C@H]2CC[C@@]3(C)[C@@H](c4ccoc4)OC(=O)[C@H]4O[C@]43[C@@]21C` (some centres not stated), the IC50 with MCF7 and in the experiment with SK-BR-3 was over 100 µM each time.
Turning to `CCC(=O)O[C@@H]1C[C@H]2C(C)(C)C(=O)C=C[C@]2(C)[C@H]2CC[C@@]3(C)[C@@H](c4ccoc4)OC(=O)[C@H]4O[C@]43[C@@]21C`, the IC50 in the experiment with MCF7 and with SK-BR-3 was over 100 µM each time.
Consider `CO[C@@H]1C[C@H]2C(C)(C)C(=O)C=C[C@]2(C)[C@H]2CC[C@@]3(C)[C@@H](c4ccoc4)OC(=O)[C@H]4O[C@]43[C@@]21C`, for which the IC50 in the experiment on MCF7 is 38.9 µM; in the experiment with SK-BR-3, 13 µM.
For `CC(=O)O[C@@H]1C[C@H]2C(C)(C)C(O)C=C[C@]2(C)[C@H]2CC[C@@]3(C)C(c4ccoc4)OC(O)[C@H]4O[C@]43[C@@]21C` (single isomer, unassigned), in that order: 47.7 µM and 82.4 µM.
For the compound `CC1(C)C(=O)[C@H]2O[C@H]2[C@]2(C)[C@H]3CC[C@@]4(C)C(c5ccoc5)OC(=O)[C@H]5O[C@]54[C@]3(C)[C@H](O)C[C@@H]12` (single isomer, unassigned), the IC50 with MCF7 and in the experiment on SK-BR-3 was over 100 µM in each case.
Turning to `CC(=O)OC1C=C[C@]2(C)[C@H]3CC[C@@]4(C)C(c5ccoc5)OC(=O)[C@H]5O[C@]54[C@]3(C)[C@H](OC(C)=O)C[C@H]2C1(C)C` (single isomer, unassigned), the half-inhibitory concentration (IC50) with MCF7 and with SK-BR-3 was over 100 µM throughout.
As for `CC(=O)O[C@@H]1C[C@H]2C(C)(C)C(=O)C3OC(C)(C)OC3[C@]2(C)[C@H]2CC[C@@]3(C)C(c4ccoc4)OC(=O)[C@H]4O[C@]43[C@@]21C` (single isomer, unassigned), the IC50 with MCF7 and in the experiment on SK-BR-3 was over 100 µM throughout.
With `CC(=O)O[C@@H]1C[C@H]2C(C)(C)C(O)C=C[C@]2(C)[C@H]2CC[C@@]3(C)C(c4ccoc4)OC(=O)[C@H]4O[C@]43[C@@]21C` (single isomer, unassigned), the IC50 in the experiment on MCF7 turned out to be 54.3 µM; in the experiment with SK-BR-3, 47.7 µM.
For `CC1(C)C(=O)C=C[C@]2(C)[C@H]3CC[C@@]4(C)[C@H](c5ccoc5)OC(=O)[C@H]5O[C@]54[C@]3(C)[C@H](O)C[C@@H]12` [DEACETYLGEDUNIN], in that order: 29 µM and 21.1 µM.
On the same counts, the results for `CC(=O)O[C@@H]1C[C@H]2C(C)(C)C(=O)C=C[C@]2(C)[C@H]2CC[C@@]3(C)[C@H](c4ccoc4)OC(=O)[C@H]4O[C@]43[C@@]21C` [GEDUNIN] are 8.84 µM and 3.22 µM.
